Test results from ChEMBL document CHEMBL4266043, “Nuclear Factor Erythroid 2-Related Factor 2 Activating Triterpenoid Saponins from Camellia japonica Roots” (J Nat Prod, 2018).
The source made the active and inactive calls. No cut-off for these calls is given here.

Legend:
Type in all cases: cell-based
[1] = target: T1, Nuclear factor erythroid 2-related factor 2 (Homo sapiens) (UniProt Q16236); experiment: Activation of Nrf2 in human HaCaT cells assessed as increase in nuclear Nrf2 accumulation at 25 uM after 6 hrs by Western blot analysis
T1 sequence (whole entry): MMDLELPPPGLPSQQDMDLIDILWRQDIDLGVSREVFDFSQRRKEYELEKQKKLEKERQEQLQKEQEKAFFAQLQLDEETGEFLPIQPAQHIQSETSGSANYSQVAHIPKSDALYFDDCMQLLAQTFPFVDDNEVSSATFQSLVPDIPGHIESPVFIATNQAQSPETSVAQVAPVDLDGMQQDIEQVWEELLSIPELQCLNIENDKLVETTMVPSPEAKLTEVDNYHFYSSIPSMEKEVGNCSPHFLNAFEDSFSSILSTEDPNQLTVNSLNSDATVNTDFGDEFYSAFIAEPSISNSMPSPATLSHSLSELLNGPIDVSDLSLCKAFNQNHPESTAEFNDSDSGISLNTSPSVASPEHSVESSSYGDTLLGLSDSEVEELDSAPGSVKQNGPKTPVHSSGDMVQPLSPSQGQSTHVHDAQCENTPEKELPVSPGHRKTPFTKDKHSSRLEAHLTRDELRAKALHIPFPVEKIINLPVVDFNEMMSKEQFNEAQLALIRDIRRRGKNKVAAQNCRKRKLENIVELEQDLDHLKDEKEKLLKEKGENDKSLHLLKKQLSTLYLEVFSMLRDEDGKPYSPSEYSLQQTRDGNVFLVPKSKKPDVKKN
Summary of the method: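 HaCaT cells grown to 60−70% confluency, treated 6 h at 25 μM (vehicle DMSO 0.1%). Nuclear fraction obtained with M-PER lysis (10 min on ice), spin at 3000 rpm, pellet resuspended, sonicated, protein by BCA. 25 μg protein run on 10% SDS-PAGE, nitrocellulose transfer, milk block, anti-Nrf2 and histone H3 antibodies, HRP secondary, ECL detection.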

[2] = target: T1, Nuclear factor erythroid 2-related factor 2 (Homo sapiens); experiment: Activation of Nrf2 in human HaCaT cells at 25 uM after 6 hrs by ARE-driven luciferase reporter gene assay relative to control
Summary of the method: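 Used HaCaT cells stably carrying 3xARE-luciferase, in RPMI 1640 with 10% FBS at 37 °C, 5% CO2, plated overnight. Exposure 6 h at 25 μM. Cells lysed in passive lysis buffer 15 min at room temperature. Luciferase read by kit and normalized to total protein, expressed versus vehicle. Mean ± SD from three independent experiments, t test.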

HaCaT = experiment: Cytotoxicity against human HaCaT cells assessed as decrease in cell viability at 3.125 to 25 uM after 24 hrs by MTT assay
Summary of the method: (§1)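 MTT assay on HaCaT cells (RPMI 1640, 10% FBS, 37 °C, 5% CO2), plated overnight, then exposed 24 h to 3.125–25 μM. MTT (5 mg/mL solution) added for 2 h, medium removed, formazan dissolved in DMSO and read at 570 nm. Viability given as percent, mean ± SD of three independent experiments.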

[3] = Cytotoxicity against human HaCaT cells assessed as cell viability at 25 uM after 24 hrs by MTT assay; conditions: read-out: Activity; summary of the method: as §1

| SMILES | Activity [1] | Activity [2] | Activity (HaCaT) | viability at 24 h, 25 µM [3] [%] | fold change (FC) [2] |
| --- | --- | --- | --- | --- | --- |
| C/C=C(/C)C(=O)O[C@H]1[C@H](OC(=O)C(C)CC)[C@]2(CO)[C@H](OC(C)=O)C[C@]3(C)C(=CC[C@@H]4[C@@]5(C)CC[C@H](O[C@@H]6O[C@H](C(=O)O)[C@@H](O)[C@H](O[C@@H]7OC[C@H](O)[C@H](O[C@@H]8O[C@@H](C)[C@H](O)[C@@H](O)[C@H]8O)[C@H]7O)[C@H]6O)[C@@](C)(CO)[C@@H]5CC[C@]43C)[C@@H]2CC1(C)C (stereo not given in full) | Active | Active | Non-Toxic | – | – |
| C/C=C(/C)C(=O)O[C@H]1[C@H](OC(=O)CC(C)C)[C@]2(CO)[C@H](O)C[C@]3(C)C(=CC[C@@H]4[C@@]5(C)CC[C@H](O[C@@H]6O[C@H](C(=O)O)[C@@H](O)[C@H](O[C@@H]7OC[C@H](O)[C@H](O[C@@H]8O[C@@H](C)[C@H](O)[C@@H](O)[C@H]8O)[C@H]7O)[C@H]6O)[C@@](C)(CO)[C@@H]5CC[C@]43C)[C@@H]2CC1(C)C | Active | Active | – | 69.7 | – |
| C/C=C(/C)C(=O)O[C@H]1[C@H](OC(=O)C(C)CC)[C@]2(CO)[C@H](O)[C@H](O)[C@]3(C)C(=CC[C@@H]4[C@@]5(C)CC[C@H](O[C@@H]6O[C@H](C(=O)O)[C@@H](O)[C@H](O[C@@H]7OC[C@H](O)[C@H](O[C@@H]8O[C@@H](C)[C@H](O)[C@@H](O)[C@H]8O)[C@H]7O)[C@H]6O)[C@@](C)(C=O)[C@@H]5CC[C@]43C)[C@@H]2CC1(C)C (stereo not given in full) | Active | Active | Non-Toxic | – | – |
| C/C=C(/C)C(=O)O[C@H]1[C@H](OC(=O)/C(C)=C/C)[C@]2(CO)[C@H](O)[C@H](O)[C@]3(C)C(=CC[C@@H]4[C@@]5(C)CC[C@H](O[C@@H]6O[C@H](C(=O)O)[C@@H](O)[C@H](O[C@@H]7OC[C@H](O)[C@H](O[C@@H]8O[C@@H](C)[C@H](O)[C@@H](O)[C@H]8O)[C@H]7O)[C@H]6O)[C@@](C)(CO)[C@@H]5CC[C@]43C)[C@@H]2CC1(C)C | Active | – | Non-Toxic | – | 3 |
| CCC(C)C(=O)O[C@H]1[C@H](O)C(C)(C)C[C@H]2C3=CC[C@@H]4[C@@]5(C)CC[C@H](O[C@@H]6O[C@H](C(=O)O)[C@@H](O)[C@H](O[C@@H]7OC[C@H](O)[C@H](O[C@@H]8O[C@@H](C)[C@H](O)[C@@H](O)[C@H]8O)[C@H]7O)[C@H]6O)[C@@](C)(CO)[C@@H]5CC[C@@]4(C)[C@]3(C)[C@@H](OC(=O)CC(C)C)[C@@H](O)[C@]21CO (stereo not given in full) | Active | Active | Non-Toxic | – | – |
| C/C=C(/C)C(=O)O[C@H]1[C@H](OC(=O)CC(C)C)[C@]2(CO)[C@H](OC(C)=O)[C@H](OC(C)=O)[C@]3(C)C(=CC[C@@H]4[C@@]5(C)CC[C@H](O[C@@H]6O[C@H](C(=O)O)[C@@H](O)[C@H](O[C@@H]7OC[C@H](O)[C@H](O[C@@H]8O[C@@H](C)[C@H](O)[C@@H](O)[C@H]8O)[C@H]7O)[C@H]6O)[C@@](C)(CO)[C@@H]5CC[C@]43C)[C@@H]2CC1(C)C | Active | Active | Non-Toxic | – | – |
| C/C=C(/C)C(=O)O[C@H]1[C@H](OC(=O)C(C)CC)[C@]2(CO)[C@H](O)[C@H](O)[C@]3(C)C(=CC[C@@H]4[C@@]5(C)CC[C@H](O[C@@H]6O[C@H](C(=O)O)[C@@H](O)[C@H](O[C@@H]7OC[C@H](O)[C@H](O[C@@H]8O[C@@H](C)[C@H](O)[C@@H](O)[C@H]8O)[C@H]7O)[C@H]6O)[C@@](C)(CO)[C@@H]5CC[C@]43C)[C@@H]2CC1(C)C (stereo not given in full) | Active | – | Non-Toxic | – | 2 |
| C/C=C(/C)C(=O)O[C@H]1[C@H](OC(=O)/C(C)=C\C)[C@]2(CO)[C@H](O)[C@H](O)[C@]3(C)C(=CC[C@@H]4[C@@]5(C)CC[C@H](O[C@@H]6O[C@H](C(=O)O)[C@@H](O)[C@H](O[C@@H]7OC[C@H](O)[C@H](O[C@@H]8O[C@@H](C)[C@H](O)[C@@H](O)[C@H]8O)[C@H]7O)[C@H]6O)[C@@](C)(CO)[C@@H]5CC[C@]43C)[C@@H]2CC1(C)C | Active | – | Non-Toxic | – | 4 |
| C/C=C(/C)C(=O)O[C@H]1[C@H](OC(=O)C(C)CC)[C@]2(CO)[C@H](O)C[C@]3(C)C(=CC[C@@H]4[C@@]5(C)CC[C@H](O[C@@H]6O[C@H](C(=O)O)[C@@H](O)[C@H](O[C@@H]7OC[C@H](O)[C@H](O[C@@H]8O[C@@H](C)[C@H](O)[C@@H](O)[C@H]8O)[C@H]7O)[C@H]6O)[C@@](C)(CO)[C@@H]5CC[C@]43C)[C@@H]2CC1(C)C (stereo not given in full) | Active | Active | – | 72.7 | – |
| C/C=C(/C)C(=O)O[C@H]1[C@H](OC(=O)CC(C)C)[C@]2(CO)[C@H](O)[C@H](O)[C@]3(C)C(=CC[C@@H]4[C@@]5(C)CC[C@H](O[C@@H]6O[C@H](C(=O)O)[C@@H](O)[C@H](O[C@@H]7OC[C@H](O)[C@H](O[C@@H]8O[C@@H](C)[C@H](O)[C@@H](O)[C@H]8O)[C@H]7O)[C@H]6O)[C@@](C)(C=O)[C@@H]5CC[C@]43C)[C@@H]2CC1(C)C | Active | Active | Non-Toxic | – | – |
